Screening results: PubChem, Broad Institute
The list is not random: actives were taken first. Their share in the collection is about 2.4%.
Casp6 inh = blocks human caspase-6 cleavage activity | P55212 | purified caspase-6, Z-VEID-R110 cleavage fluorescence | inhibition, % at 12.5 µM | 350,000 tested, 0.53% active;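 active = mean inhibition across replicates at least about 35%, with every replicate also reaching that limit, limit read from the data; inconclusive = only one of the two criteria met; inactive = neither criterion met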
rRNA inh HTS = inhibits bacterial ribosomal RNA function over humanized ribosomes | GFP signal change (wild-type ribosome), % (test concentration not listed) | 350,000 tested, 1.6% active | E. coli WT GFP vs humanized-ribosome RFP mutants, fluorescence, 24 h; active compounds read low; DMSO median 0, no signal -100;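 active = significant combined selectivity score with lowered wild-type GFP, culture density cut under 30%, mutant RFP and density less affected; inactive = any of these conditions unmet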
ERAP1 HTS inh = inhibitors of human ERAP1 aminopeptidase; inhibition, % at 10.7 µM; recombinant ERAP1, Leu-AMC fluorescence, 60 min; AID 652197; Q9NZ08; 340,000 tested, 0.15% active;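 active = mean replicate inhibition of at least 30%, or all replicates individually reaching that 30% level; inactive = mean below 30% and not every replicate reaching it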
Target sequence (Q9NZ08 whole entry, looked up): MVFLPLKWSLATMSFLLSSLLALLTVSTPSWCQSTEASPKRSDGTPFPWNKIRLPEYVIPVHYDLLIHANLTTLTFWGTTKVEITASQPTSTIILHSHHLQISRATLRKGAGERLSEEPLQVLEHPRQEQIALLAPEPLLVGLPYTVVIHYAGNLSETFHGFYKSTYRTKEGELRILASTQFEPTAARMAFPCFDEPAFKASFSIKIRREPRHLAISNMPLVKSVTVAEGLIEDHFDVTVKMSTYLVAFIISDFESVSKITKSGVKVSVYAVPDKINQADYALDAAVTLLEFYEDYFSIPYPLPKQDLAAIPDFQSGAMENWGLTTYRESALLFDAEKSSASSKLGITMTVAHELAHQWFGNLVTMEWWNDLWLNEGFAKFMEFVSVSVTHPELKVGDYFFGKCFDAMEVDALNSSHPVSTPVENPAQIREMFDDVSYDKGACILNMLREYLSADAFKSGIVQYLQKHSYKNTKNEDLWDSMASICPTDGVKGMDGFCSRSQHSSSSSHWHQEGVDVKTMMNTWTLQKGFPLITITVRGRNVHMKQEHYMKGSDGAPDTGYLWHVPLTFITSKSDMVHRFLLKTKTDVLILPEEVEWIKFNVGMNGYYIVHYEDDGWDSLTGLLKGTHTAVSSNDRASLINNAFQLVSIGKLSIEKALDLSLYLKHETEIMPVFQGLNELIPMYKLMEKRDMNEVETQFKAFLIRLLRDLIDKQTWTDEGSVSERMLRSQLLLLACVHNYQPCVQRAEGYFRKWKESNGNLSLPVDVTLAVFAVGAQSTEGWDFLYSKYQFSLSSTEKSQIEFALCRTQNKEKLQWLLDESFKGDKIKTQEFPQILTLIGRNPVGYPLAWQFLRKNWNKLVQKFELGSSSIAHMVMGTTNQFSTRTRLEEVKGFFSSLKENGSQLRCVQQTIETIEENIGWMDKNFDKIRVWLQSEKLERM
S100A4 inh HTS = inhibitors of human S100A4 binding to myosin IIA peptide | S100A4/TAMRA-MyoIIA peptide fluorescence polarization | inhibition, % at 10.7 µM | 360,000 tested, 0.14% active | AID 652163;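 active = mean inhibition of at least 70% across replicates, with every replicate also reaching that level; inconclusive = mean inhibition reaches 70% but some replicates fall short; inactive = mean inhibition below 70%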
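System – human S100A4 monomer protein, biochemical binding assay · Buffer or medium – Calcium-containing HEPES buffer, pH 7.2 · Timing – 5 min between mix addition and reading · Also added – TAMRA-labelled myosin IIA heavy-chain peptide probe, 5 nM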
ARNT-TACC3 inh = disruptors of human ARNT/TACC3 interaction; inhibition, % at 9.99 µM; AlphaScreen His-ARNT PAS-B/GST-TACC3 binding, luminescence; TACC3 fragment carries E629A point mutation; 390,000 tested, 0.66% active;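 active = mean inhibition of replicates at least 50% and at least half of replicates each reaching 50%; inconclusive = half or more replicates reach 50% but mean below 50%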
PGC1a acetyl inh = lowers PGC1a acetylation signal in U2OS cells | AlphaScreen anti-acetyl-lysine; with virally co-expressed GCN5 acetyltransferase | inhibition, % at 15.6 µM | 350,000 tested, 0.17% active;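 active = every replicate shows inhibition of at least 40%; inconclusive = mean inhibition at least 40% but some replicate below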
Large screens that a line does not name were inactive.

CN(C)C(=O)c1cccc(-c2ccccc2[C@H]2[C@@H](C#N)N(C(=O)C3CCCC3)[C@H]2CO)c1	none (no result: ARNT-TACC3 inh)
C[C@@H]1CN([C@@H](C)CO)C(=O)c2cccc(NS(=O)(=O)c3cn(C)cn3)c2O[C@H]1CN(C)Cc1ccc(C(=O)Nc2ccccc2N)cc1	none (no result: ARNT-TACC3 inh)
O=C(CC(=O)c1cccs1)c1ccncc1	rRNA inh HTS -22.3
Cn1c(=O)[nH]c(=O)c2c1[nH]c(=S)n2Cc1ccc(Cl)cc1	ERAP1 HTS inh 44.6 (no result: PGC1a acetyl inh)
C[C@@H]1CCCCO[C@@H](CN(C)C)[C@H](C)CN([C@H](C)CO)C(=O)c2cc(NC(=O)Nc3ccc(C(F)(F)F)cc3)ccc2O1	none
COc1ccc(CN(C)C[C@H]2OCCCC[C@H](C)Oc3ccc(NS(=O)(=O)c4c(C)noc4C)cc3C(=O)N([C@@H](C)CO)C[C@@H]2C)cc1	none (no result: Casp6 inh, ERAP1 HTS inh, S100A4 inh HTS)
C[C@@H]1CN([C@H](C)CO)C(=O)c2ccccc2-c2ccccc2CO[C@H]1CN(C)C(=O)Nc1ccc(F)cc1	none
COc1cccc(C(=O)NC(=S)Nc2ccc(N3CCCC3)cc2)c1	none (no result: Casp6 inh, rRNA inh HTS, ERAP1 HTS inh, S100A4 inh HTS)
CSc1ccc(CN2CCC2(C)C(=O)Nc2cccc(NS(C)(=O)=O)c2)cc1 (stereo not drawn)	Casp6 inh 40.6 (no result: ARNT-TACC3 inh, PGC1a acetyl inh)
CC(=O)c1ccc(S(=O)(=O)Nc2cccc(-n3cnnn3)c2)cc1	Casp6 inh 56 (no result: ARNT-TACC3 inh)
COc1cc(/C=C2\SC(=Nc3ccc(Cl)c(C(=O)O)c3)NC2=O)c(Br)c(Br)c1O	Casp6 inh 35.4
C[C@H](CO)N1C[C@H](C)[C@@H](CN(C)C(=O)Nc2ccccc2)OCCCC[C@H](C)Oc2ccc(NC(=O)Nc3ccc(F)cc3)cc2C1=O	none
CCCC(=O)N1CCN(c2ccc(NC(=S)NC(=O)c3cccc(C)c3)cc2)CC1	rRNA inh HTS -20
Cc1nc2ccc(NC(=O)CCS(=O)(=O)c3ccc(Cl)cc3)cc2s1	none (no result: PGC1a acetyl inh)
CO[C@@H]1CN(C)C(=O)c2ccc(NC(C)=O)cc2OC[C@@H](C)N(C(=O)c2ccccc2)C[C@H]1C	none (no result: Casp6 inh, ERAP1 HTS inh, S100A4 inh HTS, ARNT-TACC3 inh, PGC1a acetyl inh)
CCn1c(SCc2ccc(Cl)cc2)nc2nc3c(cc2c1=O)CCCC3	rRNA inh HTS -22.2 (no result: ARNT-TACC3 inh, PGC1a acetyl inh)
COc1ccccc1CNC(=O)C[C@@H]1CC[C@H](NC(=O)CC2CC2)[C@@H](CO)O1	none
O=C(O)CN1C(=O)/C(=C\c2cc([N+](=O)[O-])ccc2OCc2ccccc2Cl)SC1=S	Casp6 inh 35.6
COc1ccc(NC(=O)Nc2ccc3c(c2)C(=O)N([C@H](C)CO)C[C@H](C)[C@H](CN(C)Cc2ccc(C(F)(F)F)cc2)OCCCC[C@H](C)O3)cc1	S100A4 inh HTS 157.4
Cc1ccc(C(=O)Nc2nc(C)c(C(=O)Nc3ccc4c(c3)CCC4)s2)cc1	rRNA inh HTS -30
CCOc1ccccc1OCCC(=O)NNC(=O)Cn1nc(C)cc1C	Casp6 inh 46.3
S=c1[nH]nc2ccccn12	none
O=C(N[C@H]1CC[C@H](CCn2cc(C3(O)CCCC3)nn2)O[C@H]1CO)C1CCCC1	none
Nn1c(SCc2ccc(Br)cc2)nnc1-c1ccccn1	none
O=C(c1cccc2ccccc12)N1CCN(Cc2ccccc2F)CC1	none
COc1cccc(/C=N/NC(=O)c2cnccn2)c1O	ARNT-TACC3 inh 58
Cc1ccc(-n2c(SCC(=O)NC3CCS(=O)(=O)C3)nc3ccccc3c2=O)cc1 (stereo not drawn)	none
COc1ccc(NC(=O)N(C)C[C@H]2OCCCC[C@@H](C)Oc3ccc(NC(=O)NC4CCCCC4)cc3C(=O)N([C@H](C)CO)C[C@@H]2C)cc1	S100A4 inh HTS 134.2
COc1ccc(C#Cc2ccc([C@@H]3[C@H](CO)N4C(=O)CN(C(=O)Nc5ccccc5F)C[C@@H]34)cc2)cc1	none (no result: ARNT-TACC3 inh)
COc1ccc(C(=O)N/N=C/c2cccnc2)cc1	none
CCCCCCCCC(=O)c1c(OC)oc(C=O)cc1=O	Casp6 inh 72 (no result: rRNA inh HTS, ARNT-TACC3 inh)
COC(=O)C1=C(C)OC(N)=C(C#N)C1C1CCCCC1 (stereo not drawn)	rRNA inh HTS -20.9
CCCNC(=O)NC[C@@H]1[C@H](c2ccc(C3=CCCC3)cc2)[C@H](CO)N1C(=O)CC	none
